ChEMBL document CHEMBL1129245, “N-heteroaryl-2-phenyl-3-(benzyloxy)piperidines: a novel class of potent orally active human NK1 antagonists” (J Med Chem, 1996)

Legend:
[1] = species on record: Rattus norvegicus; assay: Degradation of compound in incubations at 25 uM with normal rat liver microsomes after 1 hour relative to initial concentration of 1 uM; assay type: functional
Summary of the method: (§1)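 Each compound incubated at 25 µM with normal rat liver microsomes, P-450 at 1.45 nM/mg microsomal protein. Remaining substrate sampled at 15 min, 1 h, 4 h and 24 h and expressed relative to an initial concentration of 1.0. Single determination (n = 1).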

[2] = species on record: Rattus norvegicus; assay: Degradation of compound in incubations at 25 uM with normal rat liver microsomes after 4 hour relative to initial concentration of 1 uM; assay type: functional; summary of the method: as §1
[3] = species on record: Rattus norvegicus; assay: Degradation of compound in incubations at 25 uM with normal rat liver microsomes after 24 hour relative to initial concentration of 1 uM; assay type: functional; summary of the method: as §1
[4] = species on record: Oryctolagus cuniculus; assay: Displacement of [3H]diltiazem from rabbit skeletal muscle calcium channel; assay type: tissue-based; details: Muscle tissue
[5] = system: Cavia porcellus; assay: Inhibition of SP induced dermal guinea pig after peroral administration; assay type: functional; details: read-out: ID50 (the source's name)
Summary of the method: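 Guinea pigs dosed orally with antagonist, then challenged 1 h later with intradermal substance P. Vascular leakage measured as extravasation of Evans blue dye. ID50 (mg/kg po) taken from dose-response data, 5-12 animals per data point.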

[6] = species on record: Oryctolagus cuniculus; assay: Displacement of [3H]diltiazem from rabbit skeletal muscle calcium channel at 30 uM; assay type: tissue-based; details: Muscle tissue

In the case of `FC(F)(F)c1cc(CO[C@H]2CCCN(Cc3c[nH]cn3)[C@H]2c2ccccc2)cc(C(F)(F)F)c1`, the Concentration [1] is reported as 0.72 µM, the Concentration [2] is reported as 0.55 µM and the Concentration [3] is reported as 0.18 µM. It also gave a Binding affinity [4] of 2.3 µM.

With `NC(=O)CN1CCC[C@H](OCc2cc(C(F)(F)F)cc(C(F)(F)F)c2)[C@@H]1c1ccccc1` the ED50 [5] was 0.8 mg/kg and the Binding affinity [6] was 16%.
